Key:
Glutamate NMDA receptor [1] = assay: Displacement of [3H]MK-801 from NMDA receptor in rat brain in presence of 100 uM spermine; type: tissue-based
Outline: (§1)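 [³H]MK-801 at 5 nM is bound to rat brain membranes, with the co-agonists glutamic acid and glycine added. Incubation lasts 2 h, close to equilibrium. Nonspecific binding is binding to closed channels: no glutamate or glycine, with D-APV and 5,7-DCKA added. The standard buffer is 50 mM Tris, switched to 10 mM Tris for buffer-sensitive inhibition. Replicate counts are given per value.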

Glutamate NMDA receptor [2] = assay: Displacement of [3H]MK-801 from rat brain NMDA receptor; outline: as §1
Glutamate NMDA receptor [3] = assay: Displacement of [3H]MK801 from rat brain NMDA receptor in presence of 30 uM spermine; outline: as §1
Glutamate NMDA receptor [4] = assay: Stimulation of [3H]MK-801 binding to rat brain NMDA receptor; outline: as §1

SMILES	spermine attenuation ratio (Glutamate NMDA receptor [1])	IC50 (Glutamate NMDA receptor [2])	spermine attenuation ratio (Glutamate NMDA receptor [3])	EC50 (Glutamate NMDA receptor [4])
Cc1cc(CCCCN)sc1CCCCCCCCN	3.9	1.62 µM	–	–
CCc1cc(CCCCN)sc1CCCCCCCCN	2.67	3.23 µM	–	–
NCCCCCCCCc1ccc(CCCCN)s1	8.84	0.54 µM	15.1	–
NCCCCc1ccc(CCCCN(CC[C@@H](N)Cc2ccccc2)Cc2ccccc2)s1	–	9.62 µM	1.66	–
NCCCCCCCCc1ccc(CC2CCNCC2)s1	9.07	0.63 µM	–	–
NCCCCCCCCCCCCCCN	6.94	5.28 µM	–	–
CNCCCCCCCCc1ccc(CC2CCNCC2)s1	8.58	2.48 µM	–	–
NCCCCC#CCCCCCCCCN	5.38	6.73 µM	–	–
NCCCCCCCCc1ccc(CCCCN)cc1	7.95	0.87 µM	–	–
Cc1cc(CCCCCCCCN)sc1CCCCN	4.07	1.08 µM	–	–
CN(C)CCCCCCCCc1ccc(CC2CCNCC2)s1	7.67	15.2 µM	–	–
NCCCCc1ccc(Cc2ccc(CCCCN)s2)s1	–	1.76 µM	16.8	–
N=C(N)NCCCCCCc1ccc(CCNC(=N)N)s1	–	1.04 µM	23.4	–
N=C(N)NCCCCCCCCc1ccc(CCCNC(=N)N)s1	–	0.31 µM	6.29	–
N=C(N)NCCCCCCCCc1ccc(CCCCNC(=N)N)s1	–	0.77 µM	3.95	–
CNCCCCCCCCc1ccc(CCCCNC)s1	7.7	5.3 µM	–	–
CN(C)CCCCCCCCc1ccc(CCCCN(C)C)s1	2.79	358 µM	–	–
CCCNCCCCCCCCc1ccc(CCCCNCCC)s1	2.98	114 µM	–	–

SMILES	spermine attenuation ratio (Glutamate NMDA receptor [1])	IC50 (Glutamate NMDA receptor [2])	spermine attenuation ratio (Glutamate NMDA receptor [3])	EC50 (Glutamate NMDA receptor [4])
C=CCNCCCCCCCCc1ccc(CCCCNCC=C)s1	6.57	13.3 µM	–	–
c1ccc(CNCCCCCCCCc2ccc(CCCCNCc3ccccc3)s2)cc1	0.98	8.67 µM	–	–
NCCCCc1ccc(CCOCCOCCN)s1	–	4.2 µM	16.8	–
NCCCCc1ccc(CCNC(=O)CNC(=O)CN)s1	–	111 µM	5.48	–
NCCCCc1ccc(CCCCNCCCN)s1	–	5.2 µM	29	–
NCCCCc1ccc(CCNCCNCCN)s1	–	282 µM	–	1.9 µM
CC(N)CC(=O)NCCCCc1ccc(CCCCN)s1 (stereo unspecified)	–	2.21 µM	65.4	–
CC(CN)C(=O)NCCCCc1ccc(CCCCN)s1 (stereo unspecified)	–	24.7 µM	10.3	–
NCCCCc1ccc(CCCCNC(=O)C(CN)c2ccccc2)s1 (stereo unspecified)	–	11.7 µM	10.1	–
NCCCCc1ccc(CCCCN(Cc2ccccc2)C(=O)C[C@@H](N)Cc2ccccc2)s1	–	13.4 µM	1.71	–
NCCCCc1ccc(CCCCNC(=O)CC(N)c2ccccc2)s1 (stereo unspecified)	–	6.81 µM	15	–
NCCCCCCCCc1ccc(CCCN)s1	–	5.47 µM	9.57	–
NCCCCc1ccc(CCCCNC(=O)CCN)s1	–	1.19 µM	51.4	–
NCCCCCCCCNC(=O)CCN	–	53 µM	75	–
NCCCCCCCCc1ccc(Cc2ccccc2CN)s1	2.96	1.13 µM	–	–
N=C(N)NCCCCCCCc1ccc(CCCNC(=N)N)s1	–	0.74 µM	7.47	–
NCCCCCCCCCCCCN	–	7.05 µM	34.6	–

— ChEMBL document CHEMBL1142883, “New polyamine-sensitive inhibitors of the NMDA receptor: syntheses and pharmacological evaluation” (Eur J Med Chem, 2007)
